Assay outcomes (PubChem BioAssay)
MT1-MMP act inh = blocks activation of human MT1-MMP; GFP/RFP ratio change, % at 20 µM; 360,000 compounds, 0.061% hits; HT1080 RFP-PRO-GFP cells, GFP/RFP ratio fluorescence, overnight; percent of plate control window, DMSO zero; P50281;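 active = GFP/RFP ratio change of at least 30% with cell ATP level not reduced by more than half and red fluorescence within 50% of control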
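system = RFP-PRO-GFP reporter HT1080 cells | dosing = 20 µM single dose, 1% DMSO | timing = overnight cell settling, then overnight compound exposure, 37 °C, 5% CO2 | read-out basis = GFP/RFP fluorescence ratio | controls = DMSO and RFP-L50D-GFP cell wells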
SKN-1 block = C. elegans SKN-1 inhibition | C. elegans VP596 Pgst-4::GFP/RFP ratio, acrylamide-induced, 24 h | inhibition, % at 21.8 µM | 360,000 compounds, 0.49% hits;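 active = interference check ratio from 0.5 to 1.5 plus GFP to RFP signal ratio inhibition reaching or exceeding a fixed threshold, cut at about 30% in these data, passing the limit was not always enough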
MsrA act = activates bovine MsrA enzyme; activation, % at 10.6 µM; purified bovine MsrA, absorbance read-out; AID 602163; 360,000 compounds, 0.3% hits; in the data active = activation above about 7.5%;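 note: 0% = vehicle and 100% = reference activator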
pCIP destab = compounds decreasing mouse p/CIP protein stability. F442A p/CIP-EGFP cells, EGFP fluorescence, 16 h. decrease of EGFP signal, % at 10 µM. 290,000 compounds, 0.01% hits. AID 1984;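 active = EGFP signal decrease of at least 30% at 10 µM or well 3 SD below plate mean, unless failing retest; inactive = the rest, including hits failing retest or dose response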
MsrA inh = bovine MsrA inhibition; inhibition, % at 15.5 µM; 360,000 compounds, 0.75% hits; AID 651718; purified bovine MsrA, absorbance read-out;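 note: 0% = vehicle wells with enzyme and 100% = reference inhibitor wells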
MsrA inh confirm = bovine MsrA inhibition, confirmed | purified bovine MsrA, absorbance read-out | inhibition, % at 15.5 µM | AID 651822 | shares compounds with MsrA inh | 2,300 compounds, 41% hits;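 note: coupled to thioredoxin reductase with NADPH and selenocystamine and DMSO as substrate; 0% = vehicle only and 100% = full effect of reference inhibitor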
The depositor's hits bear a star; nt = no result shown. Most compounds without a hit are left out; they make up all but 1.6% or so of the library. Cut-off read from the data, not from the text of the source, unless noted: active = inhibition above about 4.5%; inactive = the rest.

SMILES | MT1-MMP act inh | SKN-1 block | MsrA act | pCIP destab | MsrA inh | MsrA inh confirm
C/C(=N\NC(=O)c1ccncc1)c1cc2ccccc2oc1=O | -2 | -3 | -4 | -4 | 1 | nt
Cc1nn(-c2ccccc2)c(C)c1/C=N/NC(=O)c1cc(C(C)(C)C)[nH]n1 | 11 | 5 | 2 | 0 | -1 | nt
CC(C)C1=CC2C3C(=O)N(c4ccccc4)C(=O)C3C1C(=O)C2(C)O (stereo not drawn) | nt | nt | nt | nt | -1 | nt
COc1ccc(C(=O)Nc2cccc(OC(=O)c3ccco3)c2)cc1 | 2 | 3 | -5 | -6 | 1 | nt
Cc1nnc(N/N=C\c2ccc(-c3cccc(C(=O)O)c3)o2)n1N | 4 | 13 | 3 | -3 | 5.0* | 6.0*
Cc1ccccc1/C=N/n1c(C2CCCCC2)n[nH]c1=S | 6 | 10 | -2 | 2 | 14* | 12*
CC(C)c1[nH]nc2c1C(c1cccc(C(F)(F)F)c1)N(c1ccccc1)C2=O (stereo not drawn) | nt | nt | nt | nt | 0 | nt
CC(=O)NCc1ccc(OCCCN2CCC(C(O)(c3ccccc3)c3ccccc3)CC2)cc1 | nt | nt | nt | nt | -1 | nt
COCCCNc1nc2ccccc2nc1NS(=O)(=O)c1cccs1 | 4 | -22 | -4 | -13 | 5.2* | 3
CC1CCN(C(=O)c2ncn3c2C(=O)NC[C@@H]3C)CC1 | nt | nt | nt | nt | 0 | nt
CC(C)NC(=O)/C(C#N)=C/c1ccc2c(c1)OCCO2 | -1 | 3 | -9 | 4 | 6.3* | 4
Cc1ccccc1NC1=C/C(=N\S(=O)(=O)c2ccc(C(=O)O)cc2)c2ccccc2C1=O | 20 | 24 | -2 | -10 | 19* | 21*
CN1c2ccccc2C(O)=C(C(=S)Nc2ccccc2)S1(=O)=O | 1 | -1 | -21 | 5 | 5.3* | 6.1*
CC1(Cc2ccc(Cl)cc2)C(=O)Nc2ccc(S(=O)(=O)NC3CCCCC3)cc21 (stereo not drawn) | -6 | 8 | -1 | nt | 1 | nt
CC(C)C[C@H](NC(=O)c1ccco1)C(=O)N1CCC[C@H]1C(=O)NCc1ccccc1 | nt | nt | nt | nt | -1 | nt
COC(=O)C1=C(C)N(Cc2ccccc2C(F)(F)F)C(=NCc2ccc3c(c2)OCO3)NC1c1ccccc1C(F)(F)F (stereo not drawn) | nt | nt | nt | nt | 1 | nt
CN1C(=S)N(c2cccnc2)C(=O)/C1=C\c1ccc(N(C)C)cc1 | -58 | 31 | 0 | -22 | 1 | nt
CN(C)/C=N/c1nc2nccc(-c3ccc(F)cc3)n2n1 | 1 | -3 | -3 | 2 | 2 | nt
CC1(C)CC(=O)C=C(C#CC2CC2)C1 | nt | nt | nt | nt | 0 | nt
CCOC(=O)C(/C=C(\C#N)C(=O)OCC)=C(/N)N1CCN(c2ccc(OC)cc2)CC1 | 4 | -4 | -9 | -2 | 5.9* | 8.2*
CC(C)CNc1cccc2c1S(=O)(=O)N(Cc1cccc(F)c1)[C@@H](C)[C@H](c1ccccc1)O2 | nt | nt | nt | nt | -1 | nt
COc1ccc(/C=C(/NC(=O)c2ccc(Br)o2)C(=O)Nc2cccc(C(=O)O)c2)cc1 | 0 | 17 | -6 | nt | 5.7* | 4
Nc1nonc1-c1nc2ccccc2n1CC(=O)N/N=C/c1ccc(-c2cccc(C(=O)O)c2)o1 | 1 | 14 | -5 | -10 | 5.7* | 6.3*
CCOc1ccc(N2CC(C(=O)NCCN3C(=O)S/C(=C/c4cccnc4)C3=O)CC2=O)cc1 (stereo not drawn) | -6 | -4 | -4 | nt | 5.0* | 2
CCCCc1nc(SCC(=O)N2CCCC2)c2c(=O)n(C)c(=O)n(C)c2n1 | -1 | -14 | -9 | 1 | 7.5* | 6.9*
SMILES | MT1-MMP act inh | SKN-1 block | MsrA act | pCIP destab | MsrA inh | MsrA inh confirm
COC(=O)c1ccc2nc(-c3ccco3)c(Cc3ccsc3)n2c1 | nt | nt | nt | nt | 0 | nt
COc1ccc(C2C(C#N)=C(N)Oc3c2sc2nc(C)cc(C)c32)cc1 (stereo not drawn) | -9 | 10 | -1 | 2 | 9.2* | 2
COC(=O)C1=C(C)N(C)C(=NCc2ccc(OC)cc2)NC1c1cccc(Cl)c1 (stereo not drawn) | nt | nt | nt | nt | -1 | nt
Cc1ccc(C)c(/C(O)=C2\C(=O)C(=O)N(CCCN3CCOCC3)C2c2cccnc2)c1 (stereo not drawn) | 0 | -13 | -5 | -8 | 16* | 0
O=c1oc2ccccc2cc1-c1cn2cccnc2n1 | nt | -12 | 1 | -8 | 5.8* | 5.0*
COC(=O)c1cc2c(c3c4cc(C)ccc4n(S(=O)(=O)c4cccc(C)c4)c13)C(=O)N(Cc1ccc(N(C)C)cc1)C2 | nt | nt | nt | nt | 1 | nt
O=C(/C=C/c1ccc(O)c(O)c1)OC1C(O)CC(OC(=O)/C=C/c2ccc(O)c(O)c2)(C(=O)O)CC1O (stereo not drawn) | 0 | -2 | -2 | -3 | 5.7* | 2
